High-throughput results (PubChem)
RAM inhibit: yeast RAM network inhibition | inhibition, % at 50 µM | AID 868 | 190,000 tested, 1.8% active | S. cerevisiae dse1pr::URA3 reporter, 5-FOA growth OD615, 2 d; analog-sensitive cbk1-as2 kinase mutant strain;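 active = inhibition above a set limit, 3 SD over mean compound inhibition, cut at about 8.4% in these data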;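 also: inhibition rescues growth on 5-FOA so higher OD means more RAM inhibition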
BB579 growth dn: chemicals that inhibit yeast BB579 growth in restrictive medium (lifespan-shortening candidates) | S. cerevisiae BB579 growth, OD615, 48 h | AID 804 | 140,000 tested, 0.51% active | inhibition, % at 10 µM;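 active = inhibition above a set limit, 3 SD over the mean compound inhibition, cut at about 44% in these data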
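System: DeaD yeast strain BB579; buffer or medium: CSMM-D dextrose restrictive medium; technique: OD at 615 nm; schedule: 4 h cell preincubation, 48 h compound exposure, 30 °C humidified; doses: single 10 µM dose; controls: amphotericin B 10 µg/mL, positive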
WT yeast gro inh: growth inhibition of WT yeast, mitochondrial fusion screen | mitochondrial fusion phenotypic screen, WT strain | inhibition, % at 10 µM | 190,000 tested, 2.1% active | AID 1362; in the data active = inhibition above about 58%; tested in S. cerevisiae
Cl transport mod: KCC2 (human) Cl- transport modulation | Q9H2X9 | KCC2 cells, thallium flux FluoZin-2 fluorescence | B-score of Tl+ flux slope (higher = more flux/activation; lower = inhibition) at 10 µM | 190,000 tested, 2.2% active;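 active = thallium flux slope and its plate-corrected score both differing from the plate sample mean at a set confidence after two filtering rounds, in either direction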;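 also: slope of fluorescence scaled to starting intensity during 10 to 20 s after thallium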
Target sequence (Q9H2X9 whole entry, looked up): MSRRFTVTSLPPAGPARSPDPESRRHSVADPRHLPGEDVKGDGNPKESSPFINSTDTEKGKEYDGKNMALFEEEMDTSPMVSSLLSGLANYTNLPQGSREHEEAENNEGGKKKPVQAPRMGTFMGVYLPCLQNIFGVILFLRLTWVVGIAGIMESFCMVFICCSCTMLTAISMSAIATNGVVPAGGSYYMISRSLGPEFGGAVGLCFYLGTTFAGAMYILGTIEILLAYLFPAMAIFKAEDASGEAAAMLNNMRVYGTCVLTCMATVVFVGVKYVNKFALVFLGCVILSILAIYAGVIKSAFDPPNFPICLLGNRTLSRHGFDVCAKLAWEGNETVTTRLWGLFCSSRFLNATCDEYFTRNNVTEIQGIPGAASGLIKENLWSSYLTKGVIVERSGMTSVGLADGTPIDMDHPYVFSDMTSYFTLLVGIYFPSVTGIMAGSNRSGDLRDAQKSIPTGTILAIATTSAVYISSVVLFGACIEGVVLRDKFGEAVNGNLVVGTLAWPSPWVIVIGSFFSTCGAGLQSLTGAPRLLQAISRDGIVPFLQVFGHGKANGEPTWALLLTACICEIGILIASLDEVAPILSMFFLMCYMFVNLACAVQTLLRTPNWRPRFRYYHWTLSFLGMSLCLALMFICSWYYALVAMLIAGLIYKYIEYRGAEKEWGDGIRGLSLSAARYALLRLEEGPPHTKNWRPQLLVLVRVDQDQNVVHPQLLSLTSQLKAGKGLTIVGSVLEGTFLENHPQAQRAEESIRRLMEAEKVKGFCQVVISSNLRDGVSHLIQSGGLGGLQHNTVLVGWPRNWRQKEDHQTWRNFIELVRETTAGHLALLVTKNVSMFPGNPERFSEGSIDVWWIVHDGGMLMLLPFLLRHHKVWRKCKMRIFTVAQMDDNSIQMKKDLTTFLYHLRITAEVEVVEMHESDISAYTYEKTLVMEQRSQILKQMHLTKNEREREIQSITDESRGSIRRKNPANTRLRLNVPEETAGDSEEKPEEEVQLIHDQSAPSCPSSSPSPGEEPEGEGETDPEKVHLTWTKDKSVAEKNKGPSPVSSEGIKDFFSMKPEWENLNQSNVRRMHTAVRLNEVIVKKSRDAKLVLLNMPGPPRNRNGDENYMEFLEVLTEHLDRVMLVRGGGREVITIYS
Yeast lifespan up: yeast lifespan extension | S. cerevisiae growth with nicotinamide, OD615; deaD strain in restrictive glucose medium | inhibition of the nicotinamide effect, % at 10 µM | 130,000 tested, 0.68% active;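 active = inhibition above a set limit, placed 3 SD over the median of all compounds, cut at about 26% in these data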
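System: Modified budding yeast, DeaD strain | Buffer or medium: Restrictive glucose medium | Also added: 1.5 mM nicotinamide | Doses: 10 µM single point, 0.25% DMSO | Schedule: 48 h compound exposure at 30 °C, humidified | Detection: Absorbance at 615 nm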
Each line names hits and unclear results; the compound was inactive in the other large screens. Compounds with a hit are over-represented: about 5.5% of the library has one in this group of screens.

Fc1ccc(CSc2ncnc3scc(-c4ccccc4)c23)cc1	RAM inhibit 10
Cc1ccccc1OC1C(=O)N(Cc2ccc3c(c2)OCO3)C1c1sccc1C (configuration not stated)	RAM inhibit 10 (no result: Cl transport mod)
Brc1ccccc1/C=N/Nc1ccc2ccccc2n1	WT yeast gro inh 68.6
CC(NC(=O)CN(C)Cc1cccs1)c1ccccc1 (configuration not stated)	none (no result: BB579 growth dn, Yeast lifespan up)
CCOC(=O)C1=C(O)C(=O)N(CCCn2ccnc2)C1c1ccc(OC)cc1 (configuration not stated)	none (no result: BB579 growth dn, Yeast lifespan up)
Cc1nc2c(ccc3nc(NC(=O)Cc4ccccc4)sc32)s1	RAM inhibit 11
CC(C)n1c(O)c(N=Nc2ccc(Cl)nn2)c2ccccc21	Cl transport mod 10.5
COc1cccc(-c2cc(C(=O)Nc3cccc(O)c3)no2)c1	RAM inhibit 9.2
CCNC(=S)NNC(=O)c1cc(C2CC2)nc2ccccc12	none
CSc1nc(Cl)c(Cc2ccc(OCC(C)C)cc2)c(N2CCOCC2)n1	RAM inhibit 8.6
Fc1ccc(Nc2ccc(-c3ccc(F)cc3)nn2)cc1	none (no result: BB579 growth dn, Yeast lifespan up)
O=C(CSc1nc2ccccc2c(=O)n1Cc1ccco1)NCCN1C(=O)CSC1=O	none (no result: RAM inhibit, BB579 growth dn, WT yeast gro inh, Yeast lifespan up)
CCCCC1CCC(/C(N)=N/O)CC1 (configuration not stated)	none
COc1ccccc1S(=O)(=O)CC(O)COc1ccc(C#N)cc1 (configuration not stated)	none (no result: BB579 growth dn, Yeast lifespan up)
CCn1c(/N=C/c2ccccc2NS(=O)(=O)c2ccc(C)cc2)nc2ccccc21	Yeast lifespan up 50
CCOC(=O)c1cc(C#N)c(SCc2cccc3ccccc23)nc1C	RAM inhibit 10
CCC/C=C(\CCC)C(NS(=O)(=O)c1ccc(C(F)(F)F)cc1)c1ccccc1 (configuration not stated)	RAM inhibit 11
COc1cc2c(cc1NS(=O)(=O)N1CCCCC1)oc1ccccc12	WT yeast gro inh 80
CCC1CCC2(CC1)NNC(=S)NN2	none
COc1ccccc1NC(=O)Cc1csc(N)n1	none
CC(C)(C)NC(=O)C(=O)NNC(=O)c1ccc(C(C)(C)C)cc1	Cl transport mod 54
CCc1ccc(/C(C)=N/NC(=O)c2ccccn2)cc1	none (no result: BB579 growth dn, Yeast lifespan up)
Cc1cccc(NC(=S)N(CCN(C)C)Cc2cccs2)c1	none (no result: BB579 growth dn, Yeast lifespan up)
COc1ccc(Br)cc1/C=C/C(=O)Nc1ccc2ccccc2c1	none
CC(=O)n1cc(C(C[N+](=O)[O-])SCCN)c2ccccc21 (configuration not stated)	BB579 growth dn 72.8
CS(=O)(=O)Nc1ccc(C(=O)Nc2cccc([N+](=O)[O-])c2)cc1	none (no result: BB579 growth dn, Yeast lifespan up)
N#Cc1ccc(Cl)cc1NC(=O)CSc1nc2nc(-c3cccs3)cc(C(F)(F)F)c2c(=O)[nH]1	none (no result: RAM inhibit, BB579 growth dn, WT yeast gro inh, Yeast lifespan up)
Cc1cccc(NC(=O)NC(C)CCc2ccccc2)c1 (configuration not stated)	none
CN(C)CCCN(C(=O)COc1ccccc1)c1nc2ccc(F)cc2s1	none (no result: BB579 growth dn, Yeast lifespan up)
COc1cccc(Oc2cn[nH]c2-c2ccc(OC)cc2O)c1	none (no result: Cl transport mod)
COc1cc(NC(=O)COC(=O)/C=C/c2ccccc2Cl)cc(OC)c1	RAM inhibit 10
O=c1cc(N2CCCCC2)c(-c2ccccc2)nn1Cc1cccc(Cl)c1	WT yeast gro inh 86
C=CC[n+]1c(-c2ccc(Cl)cc2Cl)csc1Nc1c(C)n(C)n(-c2ccccc2)c1=O	none (no result: BB579 growth dn, Yeast lifespan up)
O=C(Nc1ccc(S(=O)(=O)NC2CCCC2)cc1)c1cnccn1	none
O=C(NCc1ccc(Cl)cc1)c1ccccc1Oc1ccccc1	WT yeast gro inh 61
CCC(=C(c1ccc(OC)cc1)c1ccc(OC)cc1)c1cn(CC(O)CN(CCO)CCO)c2ccccc12 (configuration not stated)	WT yeast gro inh 98 (no result: BB579 growth dn, Yeast lifespan up)
CC(C)N(CCNCc1nnc(-c2ccccc2)o1)C(C)C	none (no result: BB579 growth dn, Yeast lifespan up)
CN1N=C(c2ccc(Cl)cc2)CC(c2ccc(Cl)cc2)C1=O (configuration not stated)	WT yeast gro inh 65 (no result: BB579 growth dn, Yeast lifespan up)
COc1cc2c(cc1NC(=O)CN1C(=O)NC3(CCc4ccccc43)C1=O)oc1ccccc12 (configuration not stated)	WT yeast gro inh 66
Cc1ccc(Nc2nc(-c3cccs3)cs2)nc1	WT yeast gro inh 69 (no result: BB579 growth dn, Yeast lifespan up)
CC1CCN(C(=S)c2cn(Cc3ccccc3F)c3ccccc23)CC1	WT yeast gro inh 74
COc1cccc(NC(=O)CSc2ncnc3c2cnn3Cc2ccccc2)c1	RAM inhibit 8.4
CN1CCC(OC(=O)c2cccc(Cl)c2)CC1	none (no result: BB579 growth dn, Yeast lifespan up)
CC(C)c1ccc(CNc2ccc([N+](=O)[O-])cn2)cc1	none (no result: BB579 growth dn, Yeast lifespan up)
CCn1c(=O)c(C(=O)NNS(=O)(=O)c2ccc(C)cc2)c(O)c2ccccc21	Yeast lifespan up 31.5
Cc1ccc(CC(=O)Nc2nc3ccccc3s2)cc1	none
CC(C)c1cc(C(=O)NNC(=S)NCc2ccco2)c(O)c(C(C)C)c1	none
Cc1ccc2nc(-c3cccc(NS(C)(=O)=O)c3)cc(-c3ccccc3)c2c1	WT yeast gro inh 94
c1ccc(CCc2nn3c(-c4ccncc4)nnc3s2)cc1	none
CCCC[n+]1c(-c2ccc(Cl)cc2Cl)csc1Nc1ccccc1	WT yeast gro inh 68, Yeast lifespan up 32
O=C(Nc1ccccc1)C1=C[C@@H](C2CC2)C[C@@H](OCCCCO)O1	none (no result: BB579 growth dn, Yeast lifespan up)
CCOC(=O)C(C)c1nc2ccccc2[nH]c1=O (configuration not stated)	WT yeast gro inh 73
CCCn1c(C)cc(/C=C(\C#N)C(=O)OCC(=O)Nc2cccc(OC)c2)c1C	RAM inhibit 8.9
Cc1nc2ccccn2c1C(=O)NN=C1C2CC3CC(C2)CC1C3	Yeast lifespan up 38
CCOC(=O)c1c(C)[nH]c(C)c1C(=O)CSc1nc2ccccc2c(=O)n1-c1ccccc1C	RAM inhibit 9.7
CCCc1cc(=O)oc2cc(C)c(CN3CCCC3)c(O)c12	Yeast lifespan up 35
Cc1cc(C)c2nc(NC(=O)[C@@H](NC(=O)c3cccc(S(=O)(=O)N4CCOCC4)c3)C(C)C)sc2c1	none
CN=c1scc(C)n1/N=C/c1ccc(O)cc1	none
CC1CCN(C(=S)NC(=O)c2ccccc2)CC1	Cl transport mod 36.4
Cc1nc(-c2nnc(SCC(=O)Nc3ccc(Cl)cc3)n2C)cs1	none (no result: RAM inhibit, BB579 growth dn, WT yeast gro inh, Yeast lifespan up)
O=C(COC(=O)C1(c2ccccc2F)CCCC1)NCc1cccs1	none (no result: BB579 growth dn, Yeast lifespan up)
O=C(Nc1cc(S(=O)(=O)N2CCCCC2)ccc1N1CCCCC1)C1CC1	none (no result: RAM inhibit, BB579 growth dn, WT yeast gro inh, Yeast lifespan up)
Clc1ccccc1-c1nnc2sc(CCc3ccccc3)nn12	Cl transport mod -3.4
